Results taken from PubChem BioAssay.
The source made the active and inactive calls.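 How the source made its calls, unless noted: active means fluorescence slope higher than the sample average by over 3 SD (cut at about -0.22 in these data, passing the limit was not always enough); inactive means the rest.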

Key:
[1] = inhibitors of TNFa-induced NFkB p65 translocation, primary screen, imaging, HUVEC, MLSMR starter and 10KST1 sets (AID 438;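 active means inhibition above 20% together with a positive visual image hit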;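 further: compound added about 3h40 before a 20 min TNFalpha stimulation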;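 on inhibition: signal is the nuclear over cytoplasmic p65 intensity ratio per well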); conditions: HUVEC TNFa-induced p65 nuclear translocation; cell count: measured here: nuclei count (cytotoxicity indicator), at 2.08 µM; inhibition: at 2 µM, stronger effect = higher value, 0% TNFa-plus-vehicle, 100% no-TNFa wells
[2] = reduction of polyQ htt aggregates in cells – imaging, exon1htt(103Q)mCFP cells, high-content imaging, primary screen (AID 483;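 active means visual image review flags a hit and inhibition of aggregation exceeds 20%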;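 further: compound exposure lasted 3 days before fixation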;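 on nuclei count: percent of the per-plate median nuclei count of sample wells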); conditions: exon1htt(103Q)mCFP cell line, aggregate imaging, at 2 µM; inhibition of aggregation: stronger effect = higher value; nuclei count: measured here: cell count, toxicity
[3] = endothelial E-selectin expression blockers – imaging, HUVEC, immunofluorescence, MLSMR starter and 10KST1 sets, primary screen (AID 487;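 active means visually confirmed hit in the image check and inhibition above 20%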;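 on inhibition: signal is fraction of cell area covered by stained E-selectin grains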;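 on nuclei count: 100% = median nuclei count of all wells on the same plate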); conditions: HUVEC TNFalpha-induced E-selectin immunofluorescence imaging, at 2 µM; inhibition: stronger effect = higher value; nuclei count: measured here: cell number, toxicity
[4] = biological target: Voltage-gated potassium channel subunit beta-2 (Rattus norvegicus) (UniProt P62483); assay: inhibitors of rat Kvbeta2 reductase activity – biochemical, NADPH fluorescence, primary screen (AID 622); conditions: recombinant KvBeta, 4-cyanobenzaldehyde reduction, at 10 µM, stronger effect = higher value;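 further: slope of raw intensity against log time taken from 70 to 1610 s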
[5] = biological target: Voltage-gated potassium channel subunit beta-2 (Rattus norvegicus) (UniProt P62483); assay: enhancers of rat Kvbeta2 NADPH turnover – biochemical, NADPH fluorescence, primary screen (AID 623;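 active means NADPH fluorescence slope more negative than the mean of all samples by about 3 SD, 99.7% confidence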;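 further: fluorescence intensity change per second fitted from 20 to 320 s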); conditions: Recombinant KvBeta, NADPH fluorescence decrease slope, 10 min; at 10 µM; stronger effect = lower value
[6] = biological target: Alpha-2C adrenergic receptor (Homo sapiens) (UniProt P18825); assay: compounds altering alpha2C-coupled GIRK flux – cell-based, HEK293 alpha2C/GIRK1/2, thallium flux, primary screen (AID 624;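 active means fluorescence slope after compound addition differing from the mean of all screened samples at 99.7% confidence, in either direction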;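 further: slope of fluorescence ratio to pre-addition baseline per second over 15 to 24 s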); conditions: thallium flux BTC fluorescence, at 10 µM, actives lie on both sides
[7] = blockers of RIG-like receptor reporter activation – cell-based, Sendai virus stimulus, luciferase, 10K MLSCN set, TLR/RLR signaling modifier project, primary screen (AID 602276;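 active means inhibition at or above 50% at 10 µM; inactive means inhibition below 50%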;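 further: firefly luciferase from ISG56 promoter only with Renilla not read in this screen; 0% = Sendai virus plus DMSO and 100% = medium plus DMSO without virus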); conditions: HEK293 RL24 IRF3 luciferase reporter, at 10 µM, stronger effect = higher value
[8] = TLR3 IRF3 reporter activation blockers – cell-based, poly I:C stimulus, luciferase, 10K MLSCN set, primary screen (AID 602277;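 active means inhibition of the reporter signal at or above 50%; inactive means inhibition below 50%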); conditions: HEK293-TLR3 RL24 IRF3 luciferase reporter, at 10 µM, stronger effect = higher value
[9] = inhibitors of larval lipid processing in zebrafish, primary screen, whole organism, PED6 fluorescence, gall bladder and intestine (AID 686;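 active means a full or partial loss of lipid-probe fluorescence in the fish gall bladder, intestine or both, judged by eye; inactive means no fluorescence loss, or compound toxic to the fish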;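 further: larvae 5 to 7 days old with five fish per well; signal comes from phospholipase A2 cleavage of quenched PED6 carried via bile; overnight exposure to compound and PED6 before scoring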); conditions: Zebrafish larvae PED6 lipid processing, fluorescence scoring; screened at 20 µM (by protocol)
Outline: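 system = live zebrafish larvae aged 5-7 days, whole organism | probe or stimulus = ingested quenched lipid PED6 at 100 nM | doses = 20 µM single dose | timing = overnight exposure | detection = fluorescence microscopy with visual scoring of gall bladder and intestine | read-out = visual per-well fluorescence inhibition score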

Sequence of Alpha-2C adrenergic receptor (Homo sapiens) (P18825 whole entry, looked up): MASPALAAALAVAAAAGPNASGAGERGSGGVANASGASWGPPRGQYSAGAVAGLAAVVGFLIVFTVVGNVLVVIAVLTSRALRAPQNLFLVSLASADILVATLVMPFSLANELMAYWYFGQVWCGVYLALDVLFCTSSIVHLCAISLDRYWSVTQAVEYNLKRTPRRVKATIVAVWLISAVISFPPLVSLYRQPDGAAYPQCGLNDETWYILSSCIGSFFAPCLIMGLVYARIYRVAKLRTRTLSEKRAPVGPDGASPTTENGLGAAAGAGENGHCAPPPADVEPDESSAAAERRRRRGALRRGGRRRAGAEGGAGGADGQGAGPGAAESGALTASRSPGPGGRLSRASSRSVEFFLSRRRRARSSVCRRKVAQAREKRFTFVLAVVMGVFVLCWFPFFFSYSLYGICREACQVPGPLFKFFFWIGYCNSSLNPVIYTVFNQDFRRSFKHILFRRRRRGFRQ
Sequence of Voltage-gated potassium channel subunit beta-2 (Rattus norvegicus) (P62483 whole entry, looked up): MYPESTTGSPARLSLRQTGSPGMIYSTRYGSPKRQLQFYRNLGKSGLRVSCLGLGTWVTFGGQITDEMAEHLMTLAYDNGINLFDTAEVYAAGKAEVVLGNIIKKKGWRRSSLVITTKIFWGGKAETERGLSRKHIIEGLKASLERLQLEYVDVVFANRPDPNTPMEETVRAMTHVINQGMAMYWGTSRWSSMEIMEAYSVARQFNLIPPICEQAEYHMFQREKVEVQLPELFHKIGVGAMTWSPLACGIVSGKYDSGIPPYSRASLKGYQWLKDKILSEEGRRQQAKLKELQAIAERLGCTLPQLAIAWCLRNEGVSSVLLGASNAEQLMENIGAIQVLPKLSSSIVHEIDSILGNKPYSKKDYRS

Compound	cell count [1]	inhibition [1]	inhibition of aggregation [2]	nuclei count [2]	inhibition [3]	nuclei count [3]	fluorescence slope [4]	NADPH fluorescence slope [5]	slope [6]	inhibition [7]	inhibition [8]	outcome [9]
O=C(Nc1ccc(N2C(=O)C3C4C=CC(C4)C3C2=O)cc1)Nc1cccnc1 (stereo not drawn)	426	0% (inactive)	-7.7% (inactive)	104%	-33.4% (inactive)	112%	-0.334 (inactive)	-2.1e-05 (inactive)	0.00357 (inactive)	7.37% (inactive)	3.82% (inactive)	
O=S(=O)(Cc1ccccc1)N1CCN(Cc2ccccc2)CC1	386	4.8% (inactive)	12.7% (inactive)	103%	-74.1% (inactive)	117%	-0.46 (inactive)	4.9e-05 (inactive)	0.00741 (inactive)	-12% (inactive)	-7.67% (inactive)	
COCCn1nnnc1C(c1cc2ccc(OC)cc2[nH]c1=O)N1CCc2ccccc2C1 (stereo not drawn)	454	7.5% (inactive)	-1.5% (inactive)	86.9%	-43% (inactive)	95.9%	-0.503 (inactive)	-1.3e-05 (inactive)	0.00527 (inactive)	29.3% (inactive)	37.8% (inactive)	
O=c1cc(C(F)F)oc2c1ccc1ccccc12	398	-4% (inactive)	14.2% (inactive)	94%	-244% (inactive)	99.4%	-0.349 (inactive)	-1.6e-05 (inactive)	0.00247 (inactive)	9.69% (inactive)	19.9% (inactive)	
CC(=O)Nc1ccccc1-c1nc2ccc(C(=O)N3CCN(c4ccccc4)CC3)cc2[nH]c1=O	617	14.7% (inactive)	-6.6% (inactive)	96.8%	-3.1% (inactive)	110%	-0.489 (inactive)	-4.7e-05 (inactive)	0.00656 (inactive)	5.92% (inactive)	-0.673% (inactive)	
COc1ccc(S(=O)(=O)Nc2ccc(S(=O)(=O)N3CCCCC3)cc2)cc1OC	444	-4.8% (inactive)	-3.5% (inactive)	110%	-34.6% (inactive)	99.1%	-0.459 (inactive)	-4.3e-05 (inactive)	0.00325 (inactive)	5.56% (inactive)	29.1% (inactive)	
Cn1c(=O)c2c(nc(NCc3ccco3)n2C/C=C/c2ccccc2)n(C)c1=O	256	8.8% (inactive)	6.1% (inactive)	99.5%	-65.5% (inactive)	118%	-0.637 (inactive)	3.3e-05 (inactive)	0.00629 (inactive)	14.8% (inactive)	18.9% (inactive)	
O=C(CNCCC1=CCCCC1)Nc1ccccc1N1CCCCC1	531	-56.1% (inactive)	-10.4% (inactive)	107%	-65.7% (inactive)	109%	-0.581 (inactive)	-2.4e-05 (inactive)	0.00492 (inactive)	7.21% (inactive)	18.4% (inactive)	
O=C(NCC(c1cccnc1)N1CCN(c2ccc(F)cc2)CC1)OCc1ccccc1 (stereo not drawn)	568	-6.4% (inactive)	-3.7% (inactive)	128%	-34.3% (inactive)	126%	-0.605 (inactive)	7e-06 (inactive)	0.00599 (inactive)	17.1% (inactive)	1.38% (inactive)	
Cc1cccc(NC(=O)c2ccc(S(=O)(=O)N(C)C)cc2)n1	290	-5.5% (inactive)	4.5% (inactive)	108%	-126% (inactive)	94.4%	-0.318 (inactive)	-2.4e-05 (inactive)	0.00507 (inactive)	-11.6% (inactive)	-45.9% (inactive)	inactive
COc1ccc(CCN2C(=O)CC(N3CCN(S(=O)(=O)c4ccccc4)CC3)C2=O)cc1 (stereo not drawn)	666	11.3% (inactive)	19.5% (inactive)	106%	69.9% (active)	110%	-0.483 (inactive)	-8.5e-06 (inactive)	0.0045 (inactive)	11.6% (inactive)	6.07% (inactive)	inactive
C=CCNc1nc2c(c(=O)n(C)c(=O)n2C)n1CCCCCC	438	4.7% (inactive)	-8% (inactive)	94.9%	4% (inactive)	107%	-0.39 (inactive)	-3.7e-05 (inactive)	0.00457 (inactive)	8.07% (inactive)	-34.5% (inactive)	inactive
c1ccc2c(-c3nc(-c4ccncc4)no3)cccc2c1	313	-1.1% (inactive)	-4.5% (inactive)	88.4%	-210% (inactive)	118%	-0.442 (inactive)	-3.1e-05 (inactive)	0.00497 (inactive)	-14.2% (inactive)	-43.8% (inactive)	inactive
COc1ccc(N(C(=O)c2ccco2)S(=O)(=O)c2cc(OC)ccc2OC)cc1	568	4.3% (inactive)	7.3% (inactive)	97.7%	25.3% (inactive)	93.2%	-0.343 (inactive)	9.2e-06 (inactive)	0.00421 (inactive)	8.61% (inactive)	20.5% (inactive)	
